ERAP1 inh: human ERAP1 aminopeptidase inhibitors, primary screen, biochemical, single point, plate reader; Endoplasmic reticulum aminopeptidase 1 (Homo sapiens), Q9NZ08; recombinant ERAP1, Leu-AMC fluorescence, 60 min; inhibition, % at 10.7 µM; actives 0.15% (n = 340,000); AID 652197, 2013;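 active = mean replicate inhibition of at least 30%, or all replicates individually reaching that 30% level; inactive = mean below 30% and not every replicate reaching it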;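 note: 0% = neutral control wells and 100% = L-leucinethiol positive control wells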
SIRT5 inh: SIRT5 desuccinylase inhibitors, primary screen, biochemical, fluorescence imaging, single point, set 5. NAD-dependent protein deacylase sirtuin-5, mitochondrial (Homo sapiens), Q9NXA8. Purified SirT5, succinyl-peptide AMC, trypsin-coupled fluorescence. actives 1.1% (n = 330,000). inhibition, % at 15 µM; in the data active = inhibition above about 15%
Target sequence (Q9NXA8 whole entry, looked up): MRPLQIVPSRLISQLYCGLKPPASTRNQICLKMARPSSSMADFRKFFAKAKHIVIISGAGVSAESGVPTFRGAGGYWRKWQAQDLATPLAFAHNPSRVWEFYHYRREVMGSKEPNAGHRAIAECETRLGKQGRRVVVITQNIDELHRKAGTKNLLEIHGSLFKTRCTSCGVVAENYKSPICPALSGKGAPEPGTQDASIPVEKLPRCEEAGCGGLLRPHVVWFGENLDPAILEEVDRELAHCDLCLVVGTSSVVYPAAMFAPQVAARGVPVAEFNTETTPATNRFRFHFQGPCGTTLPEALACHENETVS
CAL PDZ FP-1: CAL PDZ peptide-binding inhibitors, primary screen, biochemical, fluorescence polarization, Cer-tagged CAL PDZ, HTS; actives 0.02% (n = 330,000); AID 504414, 2011; inhibition, % at 20 µM; purified CAL PDZ, TMR-peptide fluorescence polarization, 1 h; Golgi-associated PDZ and coiled-coil motif-containing protein (Homo sapiens), Q9HD26;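 active = highest replicate inhibition of at least 40%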;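 note: plate controls were DMSO neutral control wells for no effect and unlabeled competitor peptide control wells for full effect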
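Assay system – tagged CAL PDZ protein CerCALP, purified · Timing – 1 h at RT · Compound – single point, 20 µM · Measured by – fluorescence polarization from S- and P-plane intensities, G-factor corrected · Evaluation – inhibition from polarization loss · Probe or stimulus – TMR reporter peptide T*-PRC34 · Buffer or medium – pH 7.4 phosphate-saline buffer, reducing agent, detergent, IgG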
CAL PDZ FP-2: untagged CAL PDZ binding inhibitors, primary screen, biochemical, fluorescence polarization, HTS; purified CAL PDZ, TMR-peptide fluorescence polarization, 1 h; inhibition, % at 24.9 µM; actives 0.92% (n = 300,000);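 active = mean inhibition of at least 30% with at least half of replicates also reaching 30%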;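 note: 0% = DMSO neutral control and 100% = excess unlabeled competitor peptide PRC23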
S100A4 inh HTS: inhibitors of S100A4-myosin IIA peptide binding, primary screen, biochemical, fluorescence polarization, TAMRA-MyoIIA peptide; Protein S100-A4 (Homo sapiens), P26447; actives 0.14% (n = 360,000); inhibition, % at 10.7 µM; AID 652163, 2013;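 active = mean inhibition of at least 70% across replicates, with every replicate also reaching that level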
Target sequence (P26447 whole entry, looked up): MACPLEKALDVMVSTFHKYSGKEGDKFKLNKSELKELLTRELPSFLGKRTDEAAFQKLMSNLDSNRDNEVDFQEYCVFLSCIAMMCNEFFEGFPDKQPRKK
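Test system: S100A4 monomer protein; Medium: HEPES pH 7.2 with CaCl2, KCl, NaCl, DTT, Triton; Probe or stimulus: TAMRA-labelled myosin IIA heavy-chain peptide probe, 5 nM; Doses: one dose per compound; Times: polarization read 5 min after assay mix addition, stable 5–60 min; Benchmarks: neutral control DMSO, positive control TFP.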
DENV2 CPE rescue: inhibitors of DENV2 cytopathic effect, primary screen, cell-based, plate reader, single concentration; DENV2-infected cells, cytopathic effect rescue; CPE inhibition, % at 9.99 µM; actives 1.7% (n = 350,000); in the data active = CPE inhibition above about 20%, passing the limit was not always enough; tested in BHK-21 cells;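 note: 0% = median of neutral control wells and 100% = median of positive control wells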
Active calls of the source: *; nt = no result shown. Shown are actives, neighbours in structure and some others; about 2.9% of the full set was active somewhere.

SMILES	ERAP1 inh	SIRT5 inh	CAL PDZ FP-1	CAL PDZ FP-2	S100A4 inh HTS	DENV2 CPE rescue
COc1cccc(S(=O)(=O)N[C@@H]2CC[C@H](CCn3cc(-c4ccccn4)nn3)O[C@@H]2CO)c1	1	1	nt	nt	12	-5
C[C@H](CO)N1C[C@H](C)[C@@H](CN(C)Cc2cccnc2)Oc2ncc(-c3ccccc3)cc2C1=O	2	1	nt	nt	11	-3
CC=Cc1ccc2n(c1=O)C[C@H]1[C@H](CO)[C@@H](C(=O)NCC(F)(F)F)[C@@H]2N1C(=O)C1CC1 (mixture of isomers)	-1	-15	nt	nt	-5	59*
C[C@@H]1CN([C@@H](C)CO)S(=O)(=O)c2ccc(C#C[C@@H](C)O)cc2O[C@H]1CN(C)CC1CCCC1	-7	4	nt	nt	2	21*
C[C@@H]1CN([C@@H](C)CO)C(=O)c2cccc(NS(=O)(=O)c3cn(C)cn3)c2O[C@H]1CN(C)Cc1ccc(C(F)(F)F)cc1	2	21*	nt	nt	6	-1
Cc1ccc(C2=NOC(C)(c3nnc(-c4ccncc4)o3)C2)cc1 (centres undefined)	-2	nt	0	-3	-8	58*
COc1cc(OC)c(N(C)S(=O)(=O)c2cccc(C(=O)OCc3c(C)noc3C)c2)cc1Cl	2	-1	-1	3	-4	-3
CCNC(=O)c1ccccc1NC(=O)C1CC(=O)N(C(C)C)C1 (centres undefined)	-1	-3	3	62*	-2	-2
O=C(Cn1cnc2c(NCc3ccccc3)ncnc21)NCc1ccc2c(c1)OCO2	8	27*	1	-3	0	12
Cc1cc(C(=O)OCC(=O)NCCN2C(=O)CSC2=O)ccc1[N+](=O)[O-]	-5	-4	0	90*	-4	-2
O=C(C1CCC1)N1CC2(C1)[C@@H](c1ccccc1)[C@@H](CO)N2C(=O)NC1CCCC1	2	0	nt	nt	-58	31*
CC(C)NC(=O)Nc1ccc2c(c1)C(=O)N([C@H](C)CO)C[C@@H](C)[C@H](CN(C)Cc1ccccc1)O2	-2	-4	nt	nt	-4	43*
N#Cc1c(N(CCO)CCO)nc(N)c2c(N)nc3c(c12)CC(=O)N3Cc1cccs1	nt	nt	-3	-7	nt	nt
COc1ccc(-c2oc(=O)c3cc(OC)c(OC)cc3c2/C=C/c2ccc([N+](=O)[O-])cc2)cc1	1	-7	-1	3	-3	nt
CN(C)C(=O)CCc1ccc2c3c([nH]c2c1)[C@]1(C)[C@@H](C(=O)N2CCOCC2)C[C@H](CC(=O)NCc2ccco2)C(=O)N1CC3	15	-8	0	-1	-4	0
CC1(C)CC(N2CCCC2)=CC(=[N+]2CCCC2)C1	63*	1	-1	28	4	-1
CN1C[C@@H]2[C@@H]3C(=O)N(Cc4ccccc4)C(=O)[C@@H]3[C@](C)(C1=O)N2C(=O)c1ccc(C(F)(F)F)cc1	-1	-4	-2	-1	1	12
CC1=CC(C)C2(COC(c3ccc[n+](C)c3)OC2)C(C)C1 (centres undefined)	106*	-1	-2	-1	-4	-6
COc1ccc(NC(=O)Nc2ccc3c(c2)C(=O)N([C@H](C)CO)C[C@@H](C)[C@@H](CN(C)C(=O)Nc2ccc(C(F)(F)F)cc2)O3)cc1	0	15*	nt	nt	-26	-7
COC(=O)c1ccc(Cn2cc(C(F)(F)F)ccc2=O)cc1	1	nt	nt	0	15	1
CCCNC(=O)N1C[C@H](O)COC[C@H]2O[C@H](CC(=O)N3CCC(Cc4ccccc4)CC3)CC[C@@H]21	-3	11	nt	nt	0	7
COc1ccc2c3c([nH]c2c1)[C@@H](CO)N(Cc1ccccc1)CC31CN(C(C)=O)C1	1	nt	nt	nt	1	3
CO[C@@H]1CN(C)C(=O)c2ccc(NC(=O)c3ccccc3)cc2OC[C@H](C)N(C(=O)CN(C)C)C[C@@H]1C	-2	10	nt	nt	36	34*
COc1ccc(-c2cc(NC(C)=O)c3ncc(-c4cccc(C(C)=O)c4)n3c2)cc1OC	15	1	nt	nt	-4	49*
C[C@@H]1CCCCO[C@@H](CN(C)S(=O)(=O)c2ccc(Cl)cc2)[C@H](C)CN([C@@H](C)CO)C(=O)c2cc(NS(=O)(=O)c3ccccc3)ccc2O1	0	21*	nt	nt	-6	8
SMILES	ERAP1 inh	SIRT5 inh	CAL PDZ FP-1	CAL PDZ FP-2	S100A4 inh HTS	DENV2 CPE rescue
Cc1nnc(SCC(=O)Nc2ncc3c(n2)CC(c2ccccc2)CC3=O)s1 (centres undefined)	-3	28*	-1	1	0	nt
CN1[C@@H]2c3ccc(-c4ccncc4)c(=O)n3C[C@H]1[C@H](CO)[C@H]2C(=O)NC1CCCCC1	2	-4	nt	nt	5	1
Cn1c(SCC(=O)NNC(=O)c2ccc(Br)cc2)nnc1-c1cccnc1	-1	1	0	63*	2	-5
COCC(=O)Nc1ccc2c(c1)C(=O)N(C)C[C@H](OC)[C@H](C)CN(C(=O)c1ccccn1)[C@@H](C)CO2	2	5	nt	nt	7	65*
CSCCC(N=C1NS(=O)(=O)c2ccccc21)C(=O)NCc1ccccc1F (centres undefined)	1	0	-1	-3	-4	4
Cc1c2c(n3c(nc4ccccc43)c1C#N)N(CCCN(C)C)CC2	71*	-49	-1	2	-9	-2
CO[C@@H]1CN(C)C(=O)c2ccc(NC(C)=O)cc2OC[C@H](C)N(C(=O)Cc2ccccn2)C[C@H]1C	0	16*	nt	nt	3	3
c1ccc(-n2ncc3c(NCCN4CCOCC4)ncnc32)cc1	nt	nt	0	-2	nt	nt
COc1cc(/C=C2\SC(=O)N(CC(=O)Nc3ccc(C)cc3)C2=O)cc(Cl)c1OCC(=O)O	1	3	-3	-3	-3	7
CC1CN(C2=CC(=O)CCC2)CC(C)O1 (centres undefined)	-1	1	-3	-3	1	21*
CO[C@@H]1CN(C)C(=O)c2cc(NC(=O)Nc3c(C)noc3C)ccc2OC[C@H](C)N(C)C[C@@H]1C	2	-4	nt	nt	0	-5
C[C@@H]1CN([C@@H](C)CO)C(=O)c2cccc(NC(=O)C3CCCCC3)c2O[C@H]1CN(C)Cc1ccc2c(c1)OCO2	0	6	nt	nt	16	21*
